Converted amounts (≈) assume the structure as drawn. The source made the active and inactive calls. No cut-off for these calls is given here.
What was measured:
Candida albicans [1] = assay: Antifungal activity against fluconazole-resistant Candida albicans isolate 1 isolated from AIDS patient; type: functional
Aspergillus fumigatus [2] = assay: Antifungal activity against Aspergillus fumigatus ATCC 204305; type: functional
Cryptococcus neoformans [3] = assay: Antifungal activity against Cryptococcus neoformans ATCC 66031; type: functional
Candida albicans [4] = assay: Antifungal activity against Candida albicans ATCC 90028; type: functional
Procedure, shortened: (§1)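 Read-outs were MIC and MFC, in μg/mL. MFC is the lowest concentration that kills the fungus.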

[5] = Selectivity index of IC50 for african green monkey Vero cells to MFC for Cryptococcus neoformans ATCC 90113; type: toxicity, cell-based; details: read-out: Selectivity Index
Procedure, shortened: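 The index is the Vero cell cytotoxicity IC50 divided by the MFC against C. neoformans.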

Aspergillus fumigatus [6] = assay: Antifungal activity against Aspergillus fumigatus ATCC 90906; type: functional; procedure, shortened: as §1
Candida albicans [7] = assay: Antifungal activity against fluconazole-resistant Candida albicans isolate 17 isolated from AIDS patient; type: functional
Vero = assay: Cytotoxicity against african green monkey Vero cells; type: cell-based; details: Chlorocebus sabaeus
Candida albicans [8] = assay: Antifungal activity against Candida albicans ATCC 32354; type: functional
Cryptococcus neoformans [9] = assay: Antifungal activity against Cryptococcus neoformans ATCC 90113; type: functional; procedure, shortened: as §1
[10] = test system: Cryptococcus bacillisporus; assay: Antifungal activity against fluconazole-resistant Cryptococcus gattii ATCC 32609; type: functional
Candida albicans [11] = assay: Antifungal activity against Candida albicans ATCC 14053; type: functional; procedure, shortened: as §1
Aspergillus flavus [12] = assay: Antifungal activity against Aspergillus flavus ATCC 204304; type: functional
Procedure, shortened: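 Panel of 23 fungal strains assayed by the group's previously published protocol. Read-outs in μg/mL are the MIC and the MFC, the lowest concentration that kills the fungus.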

Aspergillus fumigatus [13] = assay: Antifungal activity against Aspergillus fumigatus ATCC 13073; type: functional
Procedure, shortened: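 Panel of 23 fungal strains assayed by the group's previously published protocol. Read-outs in μg/mL are the MIC and the MFC, the lowest concentration that kills the fungus. The highest concentration tested was 160 μg/mL, or 5 μg/mL for some agents.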

Aspergillus niger [14] = assay: Antifungal activity against Aspergillus niger ATCC 16404 at 5 ug/ml; type: functional, organism-based
Candida albicans [15] = assay: Antifungal activity against amphotericin-B-resistant Candida albicans ATCC 200955; type: functional
Candida tropicalis [16] = assay: Antifungal activity against Candida tropicalis ATCC 750 at 160 ug/ml; type: functional, organism-based
Aspergillus niger [17] = assay: Antifungal activity against Aspergillus niger ATCC 16404 at 160 ug/ml; type: functional, organism-based
Nakaseomyces glabratus [18] = assay: Antifungal activity against intrinsically fluconazole-resistant Candida glabrata ATCC 90030; type: functional
Candida albicans [19] = assay: Antifungal activity against Candida albicans ATCC 60193; type: functional
Candida albicans [20] = assay: Antifungal activity against Candida albicans ATCC 14053 at 160 ug/ml; type: functional, organism-based
Candida tropicalis [21] = assay: Antifungal activity against Candida tropicalis ATCC 750; type: functional
Candida albicans [22] = assay: Antifungal activity against Candida albicans ATCC 32354 at 160 ug/ml; type: functional, organism-based
Pichia kudriavzevii = assay: Antifungal activity against intrinsically fluconazole-resistant Candida krusei ATCC 6258; type: functional
Candida albicans [23] = assay: Antifungal activity against fluconazole-resistant Candida albicans isolate 1 isolated from AIDS patient at 160 ug/ml; type: functional, organism-based
Candida parapsilosis [24] = assay: Antifungal activity against Candida parapsilosis ATCC 22019; type: functional; details: Lodderomyces parapsilosis
Candida albicans [25] = assay: Antifungal activity against Candida albicans ATCC 60193 at 160 ug/ml; type: functional, organism-based
Candida parapsilosis [26] = assay: Antifungal activity against Candida parapsilosis ATCC 22019 at 160 ug/ml; type: functional, organism-based
Aspergillus fumigatus [27] = assay: Antifungal activity against Aspergillus fumigatus ATCC 13073 at 160 ug/ml; type: functional, organism-based
Candida albicans [28] = assay: Antifungal activity against amphotericin-B-resistant Candida albicans ATCC 200955 at 160 ug/ml; type: functional, organism-based
Aspergillus fumigatus [29] = assay: Antifungal activity against Aspergillus fumigatus ATCC 90906 at 160 ug/ml; type: functional, organism-based
Candida albicans [30] = assay: Antifungal activity against fluconazole-resistant Candida albicans isolate 17 isolated from AIDS patient at 160 ug/ml; type: functional, organism-based
Aspergillus flavus [31] = assay: Antifungal activity against Aspergillus flavus ATCC 204304 at 160 ug/ml; type: functional, organism-based
Candida albicans [32] = assay: Antifungal activity against Candida albicans ATCC 90028 at 160 ug/ml; type: functional, organism-based
Aspergillus fumigatus [33] = assay: Antifungal activity against Aspergillus fumigatus ATCC 204305 at 160 ug/ml; type: functional, organism-based
Nakaseomyces glabratus [34] = assay: Antifungal activity against intrinsically fluconazole-resistant Candida glabrata ATCC 90030 at 160 ug/ml; type: functional, organism-based
Aspergillus fumigatus [35] = assay: Antifungal activity against Aspergillus fumigatus ATCC 90906 at 20 ug/ml; type: functional, organism-based
Candida albicans [36] = assay: Antifungal activity against Candida albicans ATCC 90028 at 20 ug/ml; type: functional, organism-based
Cryptococcus neoformans [37] = assay: Antifungal activity against Cryptococcus neoformans ATCC 90113 at 20 ug/ml; type: functional, organism-based

With `CCCCCCCCCCCCCCC1(O)C=CC2=[N+](C)CCCN21.[I-]` (centres undefined) the MIC (Candida albicans [1]) was 1.25 µg/mL, the MFC (Aspergillus fumigatus [2]) was 10 µg/mL and the MFC (Cryptococcus neoformans [3]) was 0.31 µg/mL. It also gave an MIC (Cryptococcus neoformans [3]) of 0.23 µg/mL, an MIC (Candida albicans [4]) of 1.88 µg/mL and a selectivity ratio [5] of 53. The MFC (Aspergillus fumigatus [6]) was 5 µg/mL, the MIC (Aspergillus fumigatus [6]) was 1.88 µg/mL and the MFC (Candida albicans [7]) was 2.5 µg/mL. It also gave an IC50 (Vero) of 16.5 µg/mL, an MFC (Candida albicans [8]) of 10 µg/mL and an MFC (Cryptococcus neoformans [9]) of 0.31 µg/mL. The MIC (Cryptococcus neoformans [9]) was 0.31 µg/mL, the MFC [10] was 0.63 µg/mL and the MIC [10] was 0.63 µg/mL. It also gave an MIC (Candida albicans [11]) of 1.88 µg/mL.

`C[C@@H]1[C@H](O)[C@@H](C)/C=C/C=C/C=C/C=C/C=C/C=C/C=C/[C@H](O[C@@H]2O[C@H](C)[C@@H](O)[C@H](N)[C@@H]2O)C[C@@H]2O[C@](O)(C[C@@H](O)C[C@@H](O)[C@H](O)CC[C@@H](O)C[C@@H](O)CC(=O)O[C@H]1C)C[C@H](O)[C@H]2C(=O)O` [AMPHOTERICIN B] gave an MFC (Aspergillus flavus [12]) of 5 µg/mL (≈ 5.41 µM), an MFC (Aspergillus fumigatus [13]) of 10 µg/mL (≈ 10.8 µM) and an MIC (Aspergillus fumigatus [13]) of 1.5 µg/mL (≈ 1.62 µM). It also gave an MFC (Cryptococcus neoformans [3]) of 0.31 µg/mL (≈ 0.335 µM), an MIC (Cryptococcus neoformans [3]) of 0.16 µg/mL (≈ 0.173 µM) and an MIC (Candida albicans [7]) of 0.94 µg/mL (≈ 1.02 µM). The IC50 (Vero) was 4.7 µg/mL (≈ 5.09 µM), the Activity (Aspergillus niger [14]) was “inactive” and the MIC (Candida albicans [15]) was 1.88 µg/mL (≈ 2.03 µM). For the same molecule, the MFC [10] was 0.57 µg/mL (≈ 0.617 µM) and the MIC [10] was 0.57 µg/mL (≈ 0.617 µM).

Molecule `CCCCCCCCCCCCCCCCC1(O)C=CC2=[N+](C)CCCN21.[I-]` (centres undefined) has an MFC (Candida albicans [4]) of 2.5 µg/mL, an MIC (Candida albicans [4]) of 2.5 µg/mL and a selectivity ratio [5] of 13. The MFC (Aspergillus fumigatus [6]) was 5 µg/mL, the MIC (Aspergillus fumigatus [6]) was 5 µg/mL and the IC50 (Vero) was 16 µg/mL. It also gave an MFC (Cryptococcus neoformans [9]) of 1.25 µg/mL and an MIC (Cryptococcus neoformans [9]) of 1.25 µg/mL.

`CCCCCCCCCCCCC1(O)C=CC2=[N+](C)CCCN21.[I-]` (centres undefined) showed an MFC (Candida albicans [4]) of 10 µg/mL, an MIC (Candida albicans [4]) of 7.5 µg/mL and a selectivity ratio [5] of 29. It also gave an MFC (Aspergillus fumigatus [6]) of 10 µg/mL, an MIC (Aspergillus fumigatus [6]) of 5 µg/mL and an IC50 (Vero) of 18.3 µg/mL. For the same molecule, the MFC (Cryptococcus neoformans [9]) was 0.63 µg/mL and the MIC (Cryptococcus neoformans [9]) was 0.63 µg/mL.

For `OC(Cn1cncn1)(Cn1cncn1)c1ccc(F)cc1F` [FLUCONAZOLE], the Activity (Candida tropicalis [16]) was “inactive”, the MIC (Candida albicans [1]) was 10.4 µg/mL (≈ 33.9 µM) and the Activity (Aspergillus niger [17]) was “inactive”. For the same molecule, the MIC (Nakaseomyces glabratus [18]) was 45 µg/mL (≈ 147 µM), the MFC (Cryptococcus neoformans [3]) was 12.5 µg/mL (≈ 40.8 µM) and the MIC (Cryptococcus neoformans [3]) was 3.91 µg/mL (≈ 12.8 µM). The MIC (Candida albicans [19]) was 0.2 µg/mL (≈ 0.653 µM), the MIC (Candida albicans [4]) was 0.51 µg/mL (≈ 1.67 µM) and the Activity (Candida albicans [20]) was “inactive”. The MIC (Candida tropicalis [21]) was 13.1 µg/mL (≈ 42.8 µM), the Activity (Candida albicans [22]) was “inactive” and the MFC (Pichia kudriavzevii) was 80 µg/mL (≈ 261 µM). The MIC (Pichia kudriavzevii) was 45 µg/mL (≈ 147 µM), the Activity (Candida albicans [23]) was “inactive” and the MIC (Candida parapsilosis [24]) was 2.8 µg/mL (≈ 9.14 µM). For the same molecule, the Activity (Candida albicans [25]) was “inactive”, the Activity (Candida parapsilosis [26]) was “inactive” and the MIC (Candida albicans [8]) was 0.94 µg/mL (≈ 3.07 µM). The Activity (Aspergillus fumigatus [27]) was “inactive”, the Activity (Candida albicans [28]) was “inactive” and the Activity (Aspergillus fumigatus [29]) was “inactive”. The Activity (Candida albicans [30]) was “inactive”, the Activity (Aspergillus flavus [31]) was “inactive” and the MFC (Cryptococcus neoformans [9]) was 25 µg/mL (≈ 81.6 µM). The MIC (Cryptococcus neoformans [9]) was 9.38 µg/mL (≈ 30.6 µM), the Activity (Candida albicans [32]) was “inactive” and the Activity (Aspergillus fumigatus [33]) was “inactive”. The MIC (Candida albicans [15]) was 0.35 µg/mL (≈ 1.14 µM), the MFC [10] was 50 µg/mL (≈ 163 µM) and the MIC [10] was 50 µg/mL (≈ 163 µM). The MIC (Candida albicans [11]) was 0.25 µg/mL (≈ 0.816 µM) and the Activity (Nakaseomyces glabratus [34]) was “inactive”.

In the case of `CCCCCCCCCCC1(O)C=CC2=[N+](C)CCCN21.[I-]` (centres undefined), the MIC (Candida albicans [4]) is reported as 20 µg/mL, the selectivity ratio [5] is reported as 2 and the Activity (Aspergillus fumigatus [35]) is reported as “inactive”. For the same molecule, the IC50 (Vero) was 21.3 µg/mL, the Activity (Candida albicans [36]) was “inactive” and the MFC (Cryptococcus neoformans [9]) was 10 µg/mL. It also gave an MIC (Cryptococcus neoformans [9]) of 10 µg/mL.

With `CCCCCCCCCCCCCCCCCCC1(O)C=CC2=[N+](C)CCCN21.[I-]` (centres undefined) the MFC (Candida albicans [4]) was 2.5 µg/mL, the MIC (Candida albicans [4]) was 2.5 µg/mL and the selectivity ratio [5] was 6. The MIC (Aspergillus fumigatus [6]) was 10 µg/mL, the Activity (Aspergillus fumigatus [35]) was “inactive” and the IC50 (Vero) was 12.3 µg/mL. It also gave an MFC (Cryptococcus neoformans [9]) of 1.97 µg/mL and an MIC (Cryptococcus neoformans [9]) of 1.61 µg/mL.

In the case of `CCCCCCC1(O)C=CC2=[N+](C)CCCN21.[I-]` (centres undefined), the Activity (Aspergillus fumigatus [35]) is reported as “inactive”, the Activity (Cryptococcus neoformans [37]) is reported as “inactive” and the IC50 (Vero) is reported as greater than 25 µg/mL. For the same molecule, the Activity (Candida albicans [36]) was “inactive”.

— ChEMBL document CHEMBL1944556, “Natural Product Based 6-Hydroxy-2,3,4,6-tetrahydropyrrolo[1,2-a]pyrimidinium Scaffold as A New Antifungal Template” (ACS Med Chem Lett, 2011)
